In ChEMBL document CHEMBL1221306, “Synthesis, activity, and pharmacokinetic properties of a series of conformationally-restricted thiourea analogs as novel hepatitis C virus inhibitors” (Bioorg Med Chem, 2010):
pEC50: −log10 of the molar value.

What was measured:
[1] = Cytotoxicity against human HuH7 cells after 24 hrs; type: cell-based, Huh-7
[2] = test system: Hepatitis C virus; test: Antiviral activity against HCV1b infected in human HuH7 cells assessed as inhibition of viral replication after 24 hrs; type: functional, organism-based, Hepacivirus hominis; settings: genotype 1b, Huh-7, 24 h
[3] = Tmax in Sprague-Dawley rat at 25 mg/kg, po; type: ADME, organism-based; parameters: dose 25 mg/kg, route oral; settings: in vivo
Method in brief: (§1)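 Male rats (330–380 g, 9–10 weeks old, n = 3) were given the compound as a solution in DMA/propylene glycol (20:80, v/v), either iv at 5 mg/kg or po at 25 mg/kg. Rats were fasted and had jugular-vein cannulae. Blood was sampled at 0, 2, 5 (iv only) and 15 min, 30 min, and 1, 2, 4, 6, 8 and 24 h. Plasma was assayed by HPLC–MS/MS and analysed non-compartmentally.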

[4] = AUC in Sprague-Dawley rat at 5 mg/kg, iv; type: ADME, organism-based; parameters: dose 5 mg/kg, route intravenous; settings: plasma; method in brief: as §1
[5] = Half life in Sprague-Dawley rat at 25 mg/kg, po; type: ADME, organism-based; parameters: dose 25 mg/kg, route oral; settings: in vivo; method in brief: as §1
[6] = Clearance in Sprague-Dawley rat at 5 mg/kg, iv; type: ADME, organism-based; parameters: dose 5 mg/kg, route intravenous; settings: in vivo; method in brief: as §1
[7] = Oral bioavailability in Sprague-Dawley rat at 25 mg/kg; type: ADME, organism-based; settings: in vivo; method in brief: as §1
[8] = Cmax in Sprague-Dawley rat at 25 mg/kg, po; type: ADME, organism-based; parameters: dose 25 mg/kg, route oral; settings: in vivo; method in brief: as §1
[9] = Half life in Sprague-Dawley rat at 5 mg/kg, iv; type: ADME, organism-based; parameters: dose 5 mg/kg, route intravenous; settings: in vivo; method in brief: as §1
[10] = AUC in Sprague-Dawley rat at 25 mg/kg, po; type: ADME, organism-based; parameters: dose 25 mg/kg, route oral; settings: plasma; method in brief: as §1
[11] = Volume of distribution at steady state in Sprague-Dawley rat at 5 mg/kg, iv; type: ADME, organism-based; parameters: dose 5 mg/kg, route intravenous; settings: in vivo, read-out: Vdss; method in brief: as §1

Row | SMILES | pEC50 [2] | CC50 at 24 h [1] [µM] | further results
1 | NC(=S)Nc1cccc(Oc2ccccc2)c1 |  | > 50 | 
2 | COc1cc2c(cc1NC(N)=S)oc1ccccc12 | 5.26 | > 50 | 
3 | CCn1c2ccccc2c2cc(NC(N)=S)ccc21 | 5.12 | > 50 | 
4 | CCNC(=S)Nc1ccc2c(c1)Cc1cc(Br)ccc1-2 | < 4.30 | > 50 | 
5 | NC(=S)Nc1ccc2cn[nH]c2c1 | < 4.30 | > 50 | 
6 | CNC(=S)Nc1ccc2c(c1)Cc1cc(Br)ccc1-2 | < 4.30 | > 50 | 
7 | NC(=S)Nc1ccc2nn[nH]c2c1 | < 4.30 | > 50 | 
8 | NC(=S)Nc1ccc2c(c1)Cc1cc(Br)ccc1-2 | 6.52 | > 50 | Tmax [3]: 0.7 h; AUC [4]: 4940 ng·h/mL; half-life [5]: 3.8 h; clearance [6]: 17 mL/min/kg; bioavailability [7]: 1.2%; Cmax [8]: 106 ng/mL; half-life [9]: 2.6 h; AUC [10]: 294 ng·h/mL; Vd [11]: 2.8 L/kg
9 | CCCCNc1ccc2c(c1)Cc1cc(NC(N)=S)ccc1-2 | 6.42 | > 50 | 
10 | NC(=S)Nc1ccc2c(c1)C(=O)c1cc(Br)ccc1-2 | 6.24 | > 50 | Tmax [3]: 0.25 h; AUC [4]: 655 ng·h/mL; half-life [5]: 1.7 h; clearance [6]: 127 mL/min/kg; bioavailability [7]: 1.3%; Cmax [8]: 65.3 ng/mL; half-life [9]: 1.4 h; AUC [10]: 43 ng·h/mL; Vd [11]: 2 L/kg
11 | NC(=S)Nc1ccc2c(c1)N1CCN=C1S2 | < 4.30 | > 50 | 
12 | NC(=S)Nc1ccc2[nH]ncc2c1 | < 4.30 | > 50 | 
13 | NC(=S)Nc1ccc2oc(=O)c3ccccc3c2c1 | < 4.30 | > 50 | 
14 | NC(=S)Nc1ccc2c(c1)-c1ccccc1C2=O | 4.68 | > 50 | 
15 | S=C(Nc1cccnc1)Nc1ccc2c(c1)Cc1cc(Br)ccc1-2 | < 4.30 | 19.7 | 
16 | S=C(Nc1ccc(N2CCOCC2)cc1)Nc1ccc2c(c1)Cc1cc(Br)ccc1-2 | 4.47 | 18.1 | 
17 | NC(=O)Nc1ccc2c(c1)Cc1cc(Br)ccc1-2 | < 4.30 | > 50 | 

The next lines start with results.

Row | pEC50 [2] | SMILES | CC50 at 24 h [1] [µM] | further results
18 | 5.68 | NC(=S)Nc1ccc2c(c1)Cc1ccccc1-2 | > 50 | 
19 | 6.36 | CCCN(CCC)c1ccc2c(c1)Cc1cc(NC(N)=S)ccc1-2 | 19.5 | 
20 | < 4.30 | S=C(NCc1ccccc1)Nc1ccc2c(c1)Cc1cc(Br)ccc1-2 | > 50 | 
21 | 6.31 | NC(=S)Nc1ccc2c(c1)Cc1cc(NCc3ccccc3)ccc1-2 | > 50 | 
22 | 6.38 | CCCNc1ccc2c(c1)Cc1cc(NC(N)=S)ccc1-2 | > 50 | 
23 | 4.81 | S=C(Nc1ccc2c(c1)Cc1cc(Br)ccc1-2)Nc1cccc2ccccc12 | > 50 | 
24 | < 4.30 | NC(=S)Nc1ccc2c(c1)Cc1cc(N)ccc1-2 | > 50 | 
25 | 6.08 | CCN(CC)c1ccc2c(c1)Cc1cc(NC(N)=S)ccc1-2 | > 50 | 
26 | 5.95 | CN(C)c1ccc2c(c1)Cc1cc(NC(N)=S)ccc1-2 | > 50 | 
27 | 6.14 | CCCCN(CCCC)c1ccc2c(c1)Cc1cc(NC(N)=S)ccc1-2 | 40.7 | 
28 | 4.37 | S=C(Nc1ccccc1)Nc1ccc2c(c1)Cc1cc(Br)ccc1-2 | 46.2 | 
29 | 6.41 | NC(=S)Nc1ccc2c(c1)Cc1cc(N(Cc3ccccc3)Cc3ccccc3)ccc1-2 | 35.6 | 
